Converted amounts (≈) assume the structure as drawn. The source made the active and inactive calls. The calls are words filed in the database; no cut-off is given here.

The nature of assay [1]: Cytotoxicity against human HDF after 72 hrs by MTT assay. Type of assay: cell-based. Put shortly: (§1)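 Cells kept in medium with 2 mM glutamine and 10% FBS at 37 °C, 5% CO2. Compounds dissolved in DMSO just before addition (final ≤0.1% v/v; same solvent in controls). After 72 h exposure, viability read by MTT. Triplicates, ≥3 independent experiments. Dose–response fitted with single or double Hill functions; IC50 extrapolated from curves.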
For orientation: Formazan colour is commonly taken as a measure of viable cells.

Assay [2] can be described thus: Inhibition of Escherichia coli DNA gyrase-mediated supercoiling of pBR322 using bromothymol blue by electrophoresis. Put shortly:
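E. coli gyrase supercoiling of relaxed pBR322 in 35 mM Tris–HCl pH 7.5, 24 mM KCl, 4 mM MgCl2, 2 mM DTT, 1.8 mM spermidine, 1 mM ATP, 6.5% glycerol, 0.1 mg/mL albumin. Incubated 30 min at 37 °C, stopped with chloroform/isoamyl alcohol, run on 1% agarose and gel-quantitated. IC50 is the concentration halving supercoiling versus drug-free control. ≥3 independent experiments.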

The next assay concerns Haemophilus influenzae. The experiment in a line: Antimicrobial activity against Haemophilus influenzae ATCC 19418 after 24 hrs by broth microdilution method. Format: functional. The settings on record: ATCC 19418, 24 h. Put shortly:
(§2)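 Broth dilution method. H. influenzae grown in Haemophilus Test Medium, other bacteria in Mueller Hinton Broth. Compounds dissolved in DMSO and diluted in growth medium. Incubated 24 h at 37 °C. MIC is the lowest concentration inhibiting reproduction of the organism. Drug-free tubes served as growth controls, organism-free tubes as purity controls, and solvent-only tubes as controls.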
On the technique in general: Dilution methods test growth across graded concentrations, often in twofold steps.

Assay [3] relates to Acinetobacter baumannii. The experiment in a line: Antimicrobial activity against Acinetobacter baumannii ATCC 19606 after 24 hrs by broth microdilution method. Format: functional. The note with it: ATCC 19606, 24 h. The method in brief:
as §2

For assay [4], the system named is Acinetobacter baumannii. The experiment in a line: Antimicrobial activity against quinolone and penicillin-resistant Acinetobacter baumannii after 24 hrs by broth microdilution method. Type of assay: functional. The method in brief: (§3)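 Broth dilution in Mueller Hinton Broth; compounds dissolved in DMSO and diluted in growth medium. […] Drug-free tubes served as growth controls and organism-free tubes as purity controls, with solvent-only controls included. Ciprofloxacin, levofloxacin, moxifloxacin and gemifloxacin were the reference drugs.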

Assay [5] has as its system Staphylococcus epidermidis. The experiment in a line: Antimicrobial activity against Staphylococcus epidermidis ATCC 12228 after 24 hrs by broth microdilution method. Type of assay: functional. The settings on record: ATCC 12228, 24 h. The method in brief:
as §2

Assay [6] has as its system Pseudomonas aeruginosa. The experiment in a line: Antimicrobial activity against quinolone and penicillin-resistant Pseudomonas aeruginosa after 24 hrs by broth microdilution method. Type of assay: functional. The method in brief:
as §3

Assay [7] concerns Staphylococcus epidermidis. The experiment in a line: Antimicrobial activity against quinolone and penicillin-resistant Staphylococcus epidermidis SER after 24 hrs by broth microdilution method. Format: functional. Put shortly:
as §3

Assay [8] relates to Pseudomonas aeruginosa. The experiment in a line: Antimicrobial activity against Pseudomonas aeruginosa ATCC 9027 after 24 hrs by broth microdilution method. Type of assay: functional. The note with it: ATCC 9027, 24 h. The method in brief: as §2
The subject of assay [9] is MCF7. The experiment in a line: Induction of apoptosis in human MCF7 cells assessed as caspase-7 activation at 5 uM after 24 hrs by Western blotting. In general terms: Immunoblotting shows a protein as a band on a membrane.
The nature of assay [10]: Inhibition of Escherichia coli DNA topoisomerase-4-mediated decatenation of kinetoplast DNA by electrophoresis.
A further assay deals with A549. The experiment in a line: Cytotoxicity against human A549 cells after 72 hrs by MTT assay. Type of assay: functional, cell-based. The settings on record: A549, 72 h. The method in brief: as §1
Assay [11] has as its system MCF7. The experiment in a line: Induction of cell death in human MCF7 cells at 5 uM after 48 hrs using Hoechst 33342/PI staining by microscopy. Type of assay: functional, cell-based. The method in brief: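 MCF-7 cells exposed to compound for 48 h, then stained with Hoechst 33342/PI. Cell death quantified by fluorescence microscopy as percent values. Means of three separate experiments.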

Assay [12] has as its system Staphylococcus aureus. The experiment in a line: Antimicrobial activity against Staphylococcus aureus ATCC 6538 after 24 hrs by broth microdilution method. Type of assay: functional. The settings on record: ATCC 6538, 24 h. Put shortly:
as §2

Assay [13] deals with Staphylococcus aureus. The experiment in a line: Antimicrobial activity against quinolone and penicillin-resistant Staphylococcus aureus SAR72 after 24 hrs by broth microdilution method. Type of assay: functional. Put shortly:
as §3

Assay [14] deals with Staphylococcus aureus. The experiment in a line: Antimicrobial activity against quinolone and penicillin-resistant Staphylococcus aureus SAR4790 after 24 hrs by broth microdilution method. Type of assay: functional. Put shortly: as §3
In assay [15] the test system is MCF7. The experiment in a line: Cytotoxicity against human MCF7 cells after 72 hrs by MTT assay. Format: functional, cell-based. The note with it: MCF7, 72 h. The method in brief:
as §1

Assay [16] deals with Escherichia coli. The experiment in a line: Antimicrobial activity against Escherichia coli ATCC 8739 after 24 hrs by broth microdilution method. Format: functional. The settings on record: ATCC 8739, 24 h. The method in brief:
as §2

Another assay has as its system Bacillus subtilis. The experiment in a line: Antimicrobial activity against Bacillus subtilis ATCC 6633 after 24 hrs by broth microdilution method. Format: functional. The settings on record: ATCC 6633, 24 h. Put shortly: as §2
Assay [17] relates to MCF7. The experiment in a line: Induction of apoptosis in human MCF7 cells assessed as p53 accumulation after 24 hrs by Western blotting.
The subject of assay [18] is Escherichia coli. The experiment in a line: Antimicrobial activity against quinolone and penicillin-resistant Escherichia coli after 24 hrs by broth microdilution method. Type of assay: functional. Put shortly:
as §3

By IC50 is commonly meant the concentration that gives 50% inhibition. A higher IC50 goes with lower potency. Take `O=C(O)c1cn(C2CC2)c2c(cc(F)c3c4ccc(F)cc4[nH]c32)c1=O`: the half-inhibitory concentration (IC50) was above 10 µM in [1]; 1.8 µg/mL (≈ 5.08 µM) in assay [2]; 28 µg/mL (≈ 79 µM) in [10]; 3.5 µM in the assay on A549; 800 nM in the assay with MCF7 [15]. Further, the MIC with Haemophilus influenzae is 0.15 µg/mL (≈ 0.423 µM); against Acinetobacter baumannii [3], 12 µg/mL (≈ 33.9 µM); against Acinetobacter baumannii [4] it was above 100 µg/mL; in [5] it was 0.07 µg/mL (≈ 0.198 µM); in assay [7], 3 µg/mL (≈ 8.47 µM); against Pseudomonas aeruginosa [8] it was above 100 µg/mL. In addition, the MIC against Staphylococcus aureus [12] is 0.07 µg/mL (≈ 0.198 µM); in the assay with Staphylococcus aureus [13] (SAR72, 24 h), 1.5 µg/mL (≈ 4.23 µM); with Staphylococcus aureus [14] (SAR4790, 24 h) it was above 100 µg/mL; in the assay with Escherichia coli [16], 25 µg/mL (≈ 70.6 µM); in the assay with Bacillus subtilis it was 0.003 µg/mL (≈ 0.00847 µM); with Escherichia coli [18], above 100 µg/mL. Further, the MIC entry with Pseudomonas aeruginosa [6] is “inactive”. In addition, the result in the assay on MCF7 [9], in the assay with MCF7 [11] and in the assay with MCF7 [17] was Active.

With `COc1ccc2c(c1)[nH]c1c2c(F)cc2c(=O)c(C(=O)O)cn(C3CC3)c21`, the 50% inhibitory concentration (IC50) was above 10 µM in assay [1]; 4.8 µg/mL (≈ 13.1 µM) in [2]; 48 µg/mL (≈ 131 µM) in [10]; 4.9 µM in the assay on A549; 2400 nM with MCF7 [15]. Besides, the MIC with Haemophilus influenzae is 1.5 µg/mL (≈ 4.09 µM); against Acinetobacter baumannii [3], 50 µg/mL (≈ 136 µM); in the assay with Acinetobacter baumannii [4] it was above 100 µg/mL; in assay [5], 3 µg/mL (≈ 8.19 µM); in assay [7], above 100 µg/mL; against Pseudomonas aeruginosa [8] it was above 100 µg/mL. The MIC in the assay with Staphylococcus aureus [12] is 3 µg/mL (≈ 8.19 µM); against Staphylococcus aureus [13] (SAR72, 24 h), above 100 µg/mL; against Staphylococcus aureus [14] (SAR4790, 24 h), above 100 µg/mL; against Escherichia coli [16], above 100 µg/mL; against Bacillus subtilis, 0.07 µg/mL (≈ 0.191 µM). The MIC result in the assay on Pseudomonas aeruginosa [6] and in the assay with Escherichia coli [18] was “inactive” throughout.

For the molecule `Cc1ccc2c(c1)[nH]c1c2c(F)cc2c(=O)c(C(=O)O)cn(C3CC3)c21`, the IC50 in assay [1] was above 10 µM; in [2], 3 µg/mL (≈ 8.56 µM); in assay [10], above 300 µg/mL; in the assay on A549, above 10 µM; in the assay with MCF7 [15], above 10000 nM. The MIC (against Haemophilus influenzae; against Acinetobacter baumannii [3]; in assay [5]; against Pseudomonas aeruginosa [8]; with Staphylococcus aureus [12]; with Escherichia coli [16]) was above 100 µg/mL each time. Also, the MIC in the assay with Bacillus subtilis is 0.07 µg/mL (≈ 0.2 µM). Further, the MIC result (in the assay on Acinetobacter baumannii [4]; with Pseudomonas aeruginosa [6]; in [7]; with Staphylococcus aureus [13]; with Staphylococcus aureus [14]; in the assay with Escherichia coli [18]) was “inactive” throughout.

In the case of `Cc1c2ccncc2c(C)c2c1[nH]c1ccccc12` [ELLIPTECINE], the values for the IC50 (in assay [1]; with A549; in the assay on MCF7 [15]) were above 10 µM, 3.4 µM and 1600 nM, respectively.

Regarding `COc1c(C)cc2c([nH]c3c2c(F)cc2c(=O)c(C(=O)O)cn(C4CC4)c23)c1C`, the half-inhibitory concentration (IC50) is above 10 µM in [1]; above 30 µg/mL in assay [2]; 31 µg/mL (≈ 78.6 µM) in assay [10]; 3 µM in the assay with A549; 1700 nM in the assay on MCF7 [15]. Also, the MIC in the assay on Haemophilus influenzae is 6 µg/mL (≈ 15.2 µM); with Acinetobacter baumannii [3], above 100 µg/mL; in assay [5] it was 25 µg/mL (≈ 63.4 µM); in assay [7], above 100 µg/mL; in the assay on Pseudomonas aeruginosa [8], above 100 µg/mL; against Staphylococcus aureus [12], 6 µg/mL (≈ 15.2 µM). The MIC is above 100 µg/mL against Staphylococcus aureus [13] (SAR72, 24 h); above 100 µg/mL in the assay with Staphylococcus aureus [14] (SAR4790, 24 h); above 100 µg/mL against Escherichia coli [16]; 0.07 µg/mL (≈ 0.177 µM) against Bacillus subtilis. Moreover, the MIC entry in the assay with Acinetobacter baumannii [4], with Pseudomonas aeruginosa [6] and in the assay on Escherichia coli [18] was “inactive” in each case.

On to `O=C(O)c1cn(C2CC2)c2c(cc(F)c3c2[nH]c2ccsc23)c1=O`, for which the half-maximal inhibitory concentration (IC50) in assay [1] was above 10 µM; in assay [2] it was 1.1 µg/mL (≈ 3.21 µM); in assay [10] it was 100 µg/mL (≈ 292 µM); with A549 it was 6.4 µM; in the assay on MCF7 [15], 4400 nM. Further, the MIC against Haemophilus influenzae is 0.015 µg/mL (≈ 0.0438 µM); with Acinetobacter baumannii [3] it was 3 µg/mL (≈ 8.76 µM); against Acinetobacter baumannii [4] it was above 100 µg/mL; in [5], 0.03 µg/mL (≈ 0.0876 µM); against Pseudomonas aeruginosa [6] it was above 100 µg/mL; in assay [7] it was 50 µg/mL (≈ 146 µM). The MIC is 50 µg/mL (≈ 146 µM) against Pseudomonas aeruginosa [8]; 0.03 µg/mL (≈ 0.0876 µM) in the assay on Staphylococcus aureus [12]; 12 µg/mL (≈ 35.1 µM) in the assay with Staphylococcus aureus [13] (SAR72, 24 h); above 100 µg/mL in the assay with Staphylococcus aureus [14] (SAR4790, 24 h); 1.5 µg/mL (≈ 4.38 µM) in the assay with Escherichia coli [16]; 0.003 µg/mL (≈ 0.00876 µM) with Bacillus subtilis. This molecule gave an MIC against Escherichia coli [18] above 100 µg/mL.

For the origin of these results see ChEMBL document CHEMBL1212890, “Synthesis and biological evaluation of tetracyclic fluoroquinolones as antibacterial and anticancer agents” (Bioorg Med Chem, 2010).
